Data taken from ChEMBL document CHEMBL1141070, “Synthesis and biological activity of flurbiprofen analogues as selective inhibitors of beta-amyloid(1)(-)(42) secretion” (J Med Chem, 2005).

Key:
[1] = biological target: Cytochrome P450 2C9 (Homo sapiens, UniProt P11712); experiment: Interaction with human cytochrome P450 isoform 2C9 expressed in baculovirus-insect cells; type: ADME
How it was run: (§1)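 Microsomes from baculovirus-insect cells expressing human CYP1A2, 2C9, 2C19, 2D6 or 3A4. Compound serially diluted with an NADPH-regenerating mix (16.3 μM NADP+, 0.83 mM glucose-6-phosphate, 0.83 mM MgCl2, 0.4 U/mL G6PDH). Pre-warmed 10 min at 37 °C, then isoform-specific substrate added in 0.35 M potassium phosphate pH 7.4. Fluorometric read-out; IC50 by nonlinear regression.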

[2] = biological target: T1, Amyloid-beta precursor protein (Homo sapiens, UniProt P05067); details: at 100 µM
Target sequence in this assay (P05067 whole entry, canonical isoform): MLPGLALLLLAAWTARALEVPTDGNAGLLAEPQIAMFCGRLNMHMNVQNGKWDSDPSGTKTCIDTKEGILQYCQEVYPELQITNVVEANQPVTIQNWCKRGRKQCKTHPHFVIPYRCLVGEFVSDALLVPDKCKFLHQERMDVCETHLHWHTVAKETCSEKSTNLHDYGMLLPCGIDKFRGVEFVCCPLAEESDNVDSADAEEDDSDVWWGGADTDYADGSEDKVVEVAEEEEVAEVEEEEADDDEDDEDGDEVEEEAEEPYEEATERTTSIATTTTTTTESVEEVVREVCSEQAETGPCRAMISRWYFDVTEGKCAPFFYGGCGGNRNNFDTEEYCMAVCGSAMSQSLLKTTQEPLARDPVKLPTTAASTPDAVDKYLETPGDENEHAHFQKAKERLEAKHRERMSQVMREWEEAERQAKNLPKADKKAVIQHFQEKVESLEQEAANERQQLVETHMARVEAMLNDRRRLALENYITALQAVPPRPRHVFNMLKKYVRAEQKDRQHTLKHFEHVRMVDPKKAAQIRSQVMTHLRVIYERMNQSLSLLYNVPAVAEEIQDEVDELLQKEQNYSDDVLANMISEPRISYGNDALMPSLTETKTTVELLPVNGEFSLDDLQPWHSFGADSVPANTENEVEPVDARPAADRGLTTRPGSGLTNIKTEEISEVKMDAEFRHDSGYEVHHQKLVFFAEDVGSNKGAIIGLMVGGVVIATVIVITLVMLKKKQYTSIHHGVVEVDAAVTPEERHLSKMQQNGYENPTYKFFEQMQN

[3] = biological target: Cytochrome P450 2C19 (Homo sapiens, UniProt P33261); experiment: Interaction with human cytochrome P450 isoform 2C19 expressed in baculovirus-insect cells; type: ADME; how it was run: as §1
Chain of Cytochrome P450 2C19 (P33261 whole entry, canonical isoform): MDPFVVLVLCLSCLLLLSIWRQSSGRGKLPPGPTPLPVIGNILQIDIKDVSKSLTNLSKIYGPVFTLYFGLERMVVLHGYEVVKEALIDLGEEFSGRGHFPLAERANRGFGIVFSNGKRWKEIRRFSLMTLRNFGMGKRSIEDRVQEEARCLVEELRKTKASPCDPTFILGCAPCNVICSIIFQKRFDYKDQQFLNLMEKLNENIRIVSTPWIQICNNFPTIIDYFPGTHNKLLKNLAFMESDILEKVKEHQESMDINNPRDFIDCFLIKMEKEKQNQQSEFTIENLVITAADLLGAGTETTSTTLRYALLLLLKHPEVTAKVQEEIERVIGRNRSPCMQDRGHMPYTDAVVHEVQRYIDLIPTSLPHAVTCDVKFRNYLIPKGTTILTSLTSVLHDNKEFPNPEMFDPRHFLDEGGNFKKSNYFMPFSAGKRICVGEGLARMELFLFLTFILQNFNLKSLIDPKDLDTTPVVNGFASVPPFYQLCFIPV

[4] = biological target: T1, Amyloid-beta precursor protein; experiment: (§2) Concentration required to inhibit A beta 40 peptide 100 uM
How it was run: (§3)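 H4-APP695NL human neuroglioma cells (APP695 Swedish K595N/M596L) seeded at 2 × 10^5/well and grown 24 h to confluence. Increasing compound concentrations added overnight; DMSO 1% as vehicle. Supernatant Aβ42 or Aβ40 measured by electrochemiluminescence immunoassay: biotinylated 4G8 plus C-terminus-specific rabbit antibodies, captured on streptavidin beads.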
Target sequence in this assay (P05067 whole entry, canonical isoform): as the sequence (P05067 whole entry, canonical isoform) above

[5] = In vivo steady state metabolic clearance of the compound; details: rat
[6] = Concentration ratio in cerebrospinal fluid and plasma; details: rat
[7] = biological target: T2, Prostaglandin G/H synthase 1 (Rattus norvegicus) (UniProt Q63921); experiment: Percent inhibition against cyclooxygenase-1 at 100 uM in rat blood
T2 sequence (whole entry): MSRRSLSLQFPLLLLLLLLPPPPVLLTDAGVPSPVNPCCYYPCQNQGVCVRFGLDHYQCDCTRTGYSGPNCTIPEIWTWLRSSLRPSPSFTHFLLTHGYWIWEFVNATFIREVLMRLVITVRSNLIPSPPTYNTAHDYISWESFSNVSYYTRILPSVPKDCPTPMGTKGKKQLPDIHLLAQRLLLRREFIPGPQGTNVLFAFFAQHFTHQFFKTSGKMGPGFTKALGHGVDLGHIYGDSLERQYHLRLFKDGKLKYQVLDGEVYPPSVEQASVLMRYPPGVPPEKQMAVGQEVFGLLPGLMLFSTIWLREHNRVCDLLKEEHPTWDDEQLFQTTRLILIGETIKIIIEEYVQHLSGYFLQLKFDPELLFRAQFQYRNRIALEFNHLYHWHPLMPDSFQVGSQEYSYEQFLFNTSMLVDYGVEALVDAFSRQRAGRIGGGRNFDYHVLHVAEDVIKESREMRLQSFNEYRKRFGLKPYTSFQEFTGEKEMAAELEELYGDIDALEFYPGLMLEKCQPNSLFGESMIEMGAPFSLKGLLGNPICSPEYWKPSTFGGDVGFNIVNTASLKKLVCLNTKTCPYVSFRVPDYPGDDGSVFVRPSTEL
How it was run: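 Fresh rat whole blood preincubated 1 h at 37 °C with compound (100 μM) or DMSO (0.3% final). Stimulated 30 min with A23187 calcium ionophore; plasma thromboxane B2 measured by radioimmunoassay.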

[8] = biological target: T1, Amyloid-beta precursor protein; experiment: Inhibitory concentration against beta-amyloid-42 (Abeta42) secretion was evaluated in human neuroglioma cells (H4-APP695NL); type: functional, cell-based; how it was run: as §3
Target sequence in this assay (P05067 18-770 limits assumed): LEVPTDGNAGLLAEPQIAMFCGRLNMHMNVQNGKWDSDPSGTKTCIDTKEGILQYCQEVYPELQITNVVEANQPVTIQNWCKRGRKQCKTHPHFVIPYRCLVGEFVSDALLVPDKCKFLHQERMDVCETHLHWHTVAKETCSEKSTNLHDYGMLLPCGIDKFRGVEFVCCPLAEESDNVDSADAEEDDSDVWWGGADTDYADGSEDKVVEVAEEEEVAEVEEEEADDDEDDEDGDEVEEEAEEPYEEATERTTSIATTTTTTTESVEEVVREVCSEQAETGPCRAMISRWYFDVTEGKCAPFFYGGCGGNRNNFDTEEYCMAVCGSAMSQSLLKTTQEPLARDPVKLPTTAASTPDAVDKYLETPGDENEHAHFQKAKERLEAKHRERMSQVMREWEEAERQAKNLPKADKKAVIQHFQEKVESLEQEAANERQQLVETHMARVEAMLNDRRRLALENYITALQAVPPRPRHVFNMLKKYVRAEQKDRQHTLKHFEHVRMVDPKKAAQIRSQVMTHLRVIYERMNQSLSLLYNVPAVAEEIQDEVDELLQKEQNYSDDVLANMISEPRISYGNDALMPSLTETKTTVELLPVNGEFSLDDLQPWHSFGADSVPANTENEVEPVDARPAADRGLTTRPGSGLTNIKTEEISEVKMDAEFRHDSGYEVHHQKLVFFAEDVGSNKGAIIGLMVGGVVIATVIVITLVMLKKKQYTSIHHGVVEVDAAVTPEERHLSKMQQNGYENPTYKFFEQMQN

[9] = biological target: Cytochrome P450 3A4 (Homo sapiens, UniProt P08684); experiment: Interaction with human cytochrome P450 isoform 3A4 expressed in baculovirus-insect cells; type: ADME
Chain of Cytochrome P450 3A4 (P08684 whole entry, canonical isoform): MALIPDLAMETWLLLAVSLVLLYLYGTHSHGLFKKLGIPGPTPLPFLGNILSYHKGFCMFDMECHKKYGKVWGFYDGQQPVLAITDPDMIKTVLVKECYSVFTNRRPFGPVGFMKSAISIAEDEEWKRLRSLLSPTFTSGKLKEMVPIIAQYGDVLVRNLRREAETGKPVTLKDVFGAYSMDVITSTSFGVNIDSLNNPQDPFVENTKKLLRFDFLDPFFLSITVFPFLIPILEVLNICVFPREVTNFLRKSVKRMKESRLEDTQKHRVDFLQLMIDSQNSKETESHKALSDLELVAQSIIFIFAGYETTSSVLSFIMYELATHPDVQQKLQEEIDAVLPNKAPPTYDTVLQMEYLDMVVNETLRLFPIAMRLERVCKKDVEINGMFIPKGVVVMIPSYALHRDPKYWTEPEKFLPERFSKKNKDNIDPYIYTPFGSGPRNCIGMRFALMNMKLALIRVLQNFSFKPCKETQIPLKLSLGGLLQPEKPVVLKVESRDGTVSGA
How it was run: (§4)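 Supersome microsomes from baculovirus-insect cells expressing human CYP1A2, 2C9, 2C19, 2D6 or 3A4 were used with isoform-specific fluorogenic substrates. Compounds were serially diluted with an NADP⁺/glucose-6-phosphate regenerating system in 0.35 M potassium phosphate, pH 7.4. Plates were prewarmed 10 min at 37 °C, reactions stopped with acetonitrile/Tris, and fluorescence read. IC50 was obtained by nonlinear regression.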

[10] = biological target: Cytochrome P450 2D6 (Homo sapiens, UniProt P10635); experiment: Interaction with human cytochrome P450 isoform 2D6 expressed in baculovirus-insect cells; type: ADME; how it was run: as §4
Chain of Cytochrome P450 2D6 (P10635 whole entry, canonical isoform): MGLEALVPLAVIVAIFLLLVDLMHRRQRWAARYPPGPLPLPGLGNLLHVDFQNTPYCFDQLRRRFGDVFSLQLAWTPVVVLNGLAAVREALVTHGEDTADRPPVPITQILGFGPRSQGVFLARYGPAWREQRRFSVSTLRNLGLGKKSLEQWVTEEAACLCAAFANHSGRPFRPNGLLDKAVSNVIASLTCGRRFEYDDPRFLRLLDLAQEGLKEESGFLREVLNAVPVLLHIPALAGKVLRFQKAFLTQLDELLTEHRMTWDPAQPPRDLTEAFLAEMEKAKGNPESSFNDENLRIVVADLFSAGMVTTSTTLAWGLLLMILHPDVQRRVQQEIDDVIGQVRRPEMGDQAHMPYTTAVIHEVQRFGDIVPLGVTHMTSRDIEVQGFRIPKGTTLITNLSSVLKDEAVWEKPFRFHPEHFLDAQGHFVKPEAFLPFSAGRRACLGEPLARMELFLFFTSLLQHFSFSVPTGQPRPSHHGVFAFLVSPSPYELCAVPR

[11] = Intestinal drug absorption was estimated in vitro using human colon adenocarcinoma (Caco-2) cell monolayers; type: ADME
How it was run: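 Caco-2 monolayers on polycarbonate Transwell inserts, 2 h at 37 °C. Apical and basolateral solutions analysed by LC-MS/MS (SRM). Papp = Cb·Vb/(C0·A·t).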

[12] = biological target: T3, Prostaglandin G/H synthase 1 (Rattus norvegicus, UniProt Q63921); experiment: Concentration required to inhibit cyclooxygenase-1 in rat blood
T3 sequence (Q63921 whole entry): T2 sequence (whole entry)
How it was run: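 Fresh rat whole blood was preincubated 1 h at 37 °C with compound (100 μM or a concentration series; DMSO 0.3% final). It was then stimulated 30 min with the Ca²⁺ ionophore A23187. Thromboxane B2 in the plasma was measured by radioimmunoassay.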

[13] = biological target: CYP2C19 (Homo sapiens, UniProt P33261); experiment: Interaction with human cytochrome P450 isoform 2C19 expressed in baculovirus-insect cells at 100 uM; type: ADME; how it was run: as §1
Chain of CYP2C19 (P33261 whole entry, canonical isoform): as the sequence (P33261 whole entry, canonical isoform) above

[14] = biological target: CYP2C9 (Homo sapiens, UniProt P11712); experiment: Interaction with human cytochrome P450 isoform 2C9 expressed in baculovirus-insect cells at 100 uM; type: ADME; how it was run: as §1
Chain of CYP2C9 (P11712 whole entry, canonical isoform): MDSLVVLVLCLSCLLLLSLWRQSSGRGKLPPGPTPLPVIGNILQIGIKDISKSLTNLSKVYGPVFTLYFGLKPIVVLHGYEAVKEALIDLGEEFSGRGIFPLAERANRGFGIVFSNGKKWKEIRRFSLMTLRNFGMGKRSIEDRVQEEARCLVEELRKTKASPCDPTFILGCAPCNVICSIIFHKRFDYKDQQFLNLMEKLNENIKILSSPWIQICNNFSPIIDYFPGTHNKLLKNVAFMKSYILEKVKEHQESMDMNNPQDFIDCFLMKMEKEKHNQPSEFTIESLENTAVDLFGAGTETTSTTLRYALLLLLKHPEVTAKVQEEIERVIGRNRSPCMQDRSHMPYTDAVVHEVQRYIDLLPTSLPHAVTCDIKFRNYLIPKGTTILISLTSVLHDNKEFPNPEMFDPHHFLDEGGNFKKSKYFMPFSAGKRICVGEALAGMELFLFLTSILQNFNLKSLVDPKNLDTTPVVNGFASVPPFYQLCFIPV

[15] = biological target: CYP3A4 (Homo sapiens, UniProt P08684); experiment: Interaction with human cytochrome P450 isoform 3A4 expressed in baculovirus-insect cells at 100 uM; type: ADME; how it was run: as §1
Chain of CYP3A4 (P08684 whole entry, canonical isoform): as the sequence (P08684 whole entry, canonical isoform) above

[16] = biological target: T4, CYP1A2 (Homo sapiens, UniProt P05177); experiment: Interaction with human cytochrome P450 isoform 1A2 expressed in baculovirus-insect cells at 100 uM; type: ADME; how it was run: as §1
T4 sequence (P05177 whole entry): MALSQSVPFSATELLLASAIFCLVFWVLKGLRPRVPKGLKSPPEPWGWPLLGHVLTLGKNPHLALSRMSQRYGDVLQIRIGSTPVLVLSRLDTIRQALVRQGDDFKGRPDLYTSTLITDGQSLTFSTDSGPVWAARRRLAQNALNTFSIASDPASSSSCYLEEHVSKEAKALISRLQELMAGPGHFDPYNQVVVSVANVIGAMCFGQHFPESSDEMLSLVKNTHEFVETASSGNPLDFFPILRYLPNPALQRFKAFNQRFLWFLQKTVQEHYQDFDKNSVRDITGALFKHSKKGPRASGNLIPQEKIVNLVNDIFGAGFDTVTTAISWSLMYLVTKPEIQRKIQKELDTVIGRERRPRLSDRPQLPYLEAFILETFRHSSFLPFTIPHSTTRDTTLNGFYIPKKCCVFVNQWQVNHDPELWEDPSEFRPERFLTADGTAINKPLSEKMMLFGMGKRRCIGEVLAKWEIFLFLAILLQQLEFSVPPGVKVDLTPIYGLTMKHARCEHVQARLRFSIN

[17] = biological target: CYP2D6 (Homo sapiens, UniProt P10635); experiment: Interaction with human cytochrome P450 isoform 2D6 expressed in baculovirus-insect cells at 100 uM; type: ADME; how it was run: as §1
Chain of CYP2D6 (P10635 whole entry, canonical isoform): as the sequence (P10635 whole entry, canonical isoform) above

[18] = biological target: T1, Amyloid-beta precursor protein; experiment: as §2; remark: listed apart in the source
Target sequence in this assay (P05067 whole entry, canonical isoform): as the sequence (P05067 whole entry, canonical isoform) above

Chain of Cytochrome P450 2C9 (P11712 whole entry, canonical isoform): as the sequence (P11712 whole entry, canonical isoform) above

SMILES	inhibition [2]	Clearance [5]	Ratio [6]	IC50 [8]	further results
CC1(C)CCC(c2ccc(-c3ccc(C4(C(=O)O)CC4)cc3F)cc2)CC1	75%	145.8 mL/h	Below LLOQ	46 µM	IC50 [1]: 17 µM; IC50 [3]: 13 µM; IC50 [4]: 101 µM; inhibition [7]: 17%; IC50 [9]: 84 µM; IC50 [10]: 5.3 µM; Papp [11]: < 10 nm/s
C[C@H](C(=O)O)c1ccc(-c2ccccc2)c(F)c1 [ESFLURBIPROFEN]	–	–	–	–	IC50 [12]: 0.03 µM
CC(C(=O)O)c1ccc(-c2ccsc2)c(F)c1 (stereo not given)	40%	–	–	–	–
CC(C(=O)NS(C)(=O)=O)c1ccc(-c2ccc(C(F)(F)F)cc2)c(F)c1 (stereo not given)	34%	3.1 mL/h	1.7%	–	inhibition at 100 µM [13]: > 50%; inhibition at 100 µM [14]: > 50%; inhibition at 100 µM [15]: > 50%; inhibition at 100 µM [16]: > 50%; inhibition at 100 µM [17]: > 50%
CC(C(=O)O)c1ccc(-c2ccc(O)cc2)c(F)c1 (stereo not given)	27%	–	–	–	–
CC(C(=O)O)c1ccc(-c2ccc(C(F)(F)F)cc2)cc1C(F)(F)F (stereo not given)	57%	–	–	–	–
CC(C(=O)O)c1ccc(-c2ccc(C(F)(F)F)cc2)c(Cl)c1 (stereo not given)	–	–	–	–	inhibition [18]: 40%
O=C(O)C1(c2ccc(-c3ccccc3)c(F)c2)CC1	40%	9.8 mL/h	2.3%	–	IC50 [1]: 83 µM; inhibition [7]: 26%; Papp [11]: > 50 nm/s
CC(C(=O)O)c1ccc(-c2ccccc2Cl)c(F)c1 (stereo not given)	13%	–	–	–	–
O=C(O)C1(c2ccc(-c3ccc(OC4CCOCC4)cc3)c(F)c2)CC1	28%	70.5 mL/h	1.1%	–	–
CC(C(=O)O)c1ccc(-c2ccncc2)c(F)c1 (stereo not given)	11%	–	–	–	–
O=C(O)C1(c2ccc(-c3ccc(-c4ccc(O)cc4)cc3)c(F)c2)CC1	99%	–	–	31.6 µM	IC50 [1]: 89 µM; IC50 [3]: 35 µM; IC50 [4]: 409 µM; inhibition [7]: < 1%; IC50 [10]: 21.5 µM; Papp [11]: > 50 nm/s
O=C(O)C1(c2ccc(-c3csc4ccccc34)c(F)c2)CC1	49%	113.6 mL/h	2.6%	96.3 µM	IC50 [1]: 19 µM; inhibition [7]: < 1%; Papp [11]: > 50 nm/s
CC(C(=O)O)c1ccc(-c2ccc3c(c2)OCO3)c(F)c1 (stereo not given)	42%	–	–	210 µM	–
CC(C)(C(=O)O)c1ccc(-c2ccc(C(F)(F)F)cc2)c(F)c1	58%	–	–	70.6 µM	–
CC(c1ccc(-c2ccc(C(F)(F)F)cc2)c(F)c1)c1noc(O)n1 (stereo not given)	46%	5.3 mL/h	2.1%	–	inhibition at 100 µM [13]: > 50%; inhibition at 100 µM [14]: > 50%; inhibition at 100 µM [15]: > 50%
